Screens (PubChem)
eIF4E-4G inh = inhibitors of eIF4E and eIF4G interaction in translation initiation. P63073+Q04637. inhibition, % at 21.7 µM. 220,000 compounds, 0.37% hits. TR-FRET eIF4E-eIF4GI(517-606) binding, 2 h;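 also: 0% = full FRET control wells and 100% = background wells lacking eIF4GI fragment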
14-3-3 Bad PPI = disrupts binding of bovine 14-3-3 zeta to phospho-Bad peptide; P63103; TR-FRET 14-3-3zeta/Dy647-pBad peptide displacement, 1 h; inhibition, % at 21.7 µM; 220,000 compounds, 0.71% hits; AID 781;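 active = inhibition above about 70%, limit read from the data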;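 also: 0% = full 14-3-3 plus peptide FRET controls and 100% = background without 14-3-3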
Target sequence (P63103 whole entry, looked up): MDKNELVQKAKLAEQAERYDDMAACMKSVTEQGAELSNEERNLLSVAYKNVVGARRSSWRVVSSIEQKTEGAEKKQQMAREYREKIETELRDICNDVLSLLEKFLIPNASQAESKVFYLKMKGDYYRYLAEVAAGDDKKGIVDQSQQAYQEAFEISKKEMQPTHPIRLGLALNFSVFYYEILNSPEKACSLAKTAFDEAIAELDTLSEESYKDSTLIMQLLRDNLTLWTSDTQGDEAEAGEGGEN
Diaph act CS = counter-screen for diaphorase-based assays: diaphorase activators and chemical reducers | Diaphorase/resazurin coupled assay, resorufin fluorescence, 16 min; stronger effect = higher value; 1 = vehicle wells, 0 = NADH-free wells | AID 1229 | 190,000 compounds, 0.005% hits | activation factor at 20 µM;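 active = diaphorase activity raised at least twofold by the compound at 20 µM; inactive = activation factor below 2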
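Material: purified diaphorase enzyme from Clostridium kluyveri; Also added: 0.114 mM NADH and 0.1 mM resazurin, final amounts; Doses: single compound dose of 20 µM, 1% DMSO final; Times: 16 min enzyme reaction, ambient temperature; Detection: resorufin fluorescence, excitation 544 nm, emission 590 nm; Measure: increased resorufin signal from activators or reducing compounds.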
Hck Nef HTS = inhibitors of human Hck kinase activated by Nef; P08631; Recombinant Hck-YEEI plus Nef, Z-Lyte FRET kinase assay; inhibition, % at 20 µM; 220,000 compounds, 0.68% hits; AID 463187;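 active = Hck-Nef kinase inhibition above about 50%, limit read from the data; inactive = inhibition below that limit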;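 also: 0% = DMSO with Hck plus Nef and 100% = Hck alone without Nef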
NCF1 inh = p47phox (human) inhibition; P14598; p47phox/p22phox peptide binding, fluorescence polarization, 2 h; inhibition, % at 24.7 µM; 220,000 compounds, 0.53% hits; AID 1274;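 also: 0% = p47phox with labelled peptide and 100% = labelled peptide alone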
Starred values were filed as active, the others as inactive; / = no result shown; [ ] = another dose, or the depositor's remark. Hits are enriched below; roughly 2% of the tested compounds scored in any of these assays.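 The calls were made as follows, unless noted: active = inhibition above about 30% (limit read from the data); inactive = the rest.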

SMILES	eIF4E-4G inh	14-3-3 Bad PPI	Diaph act CS	Hck Nef HTS	NCF1 inh
COc1cc(OC)c(OC)cc1/C=N/Nc1ncnc2c1[nH]c1ccccc12	3	6	1	53*	-27
CCc1nc2c(c(=O)[nH]1)C1(CCCC1)Cc1ccccc1-2	3	3	1.1	4	7
Cc1nc(NC(=O)c2ccccc2)sc1-c1csc(Nc2ccc(Cl)cc2)n1	-3	70*	0.7	-1	-22
COc1ccc(C(N)CCc2ccc(C)o2)cc1 (configuration not stated)	-3	88*[fluorescence artefact?]	1	2	-5
COc1ccc(C2=NN(C3=NN=C(N)Cc4ncnn43)C(O)(C(F)(F)F)C2)cc1 (configuration not stated)	0	-20	0.8	17	-11
CCCCOC(=O)Nc1nnc(SCCOc2ccc(C)cc2)s1	44*[fluorescence artefact?]	5	1	2	-10
O=C(CC(c1ccccc1)(c1ccccc1)c1ccccc1)N[C@@H](Cc1ccccc1)C(=O)O	1	0	0.8	4	-8
Cc1ccc(-c2cc3c(nn2)-c2ccccc2C3=O)cc1	-1	-1	/	22	-4
O=S(=O)(c1cc(Cl)ccc1Cl)n1ccnc1	-2	8	1	18	147*
O=C(CNCC1CCCCC1)Nc1ccccc1N1CCCCC1	-3	80*	0.8	1	-7
NNc1nc(N)c2c(n1)-c1ccccc1CC21CCCC1	5	82*[fluorescence artefact?]	0.9	5	-16
ClC(Cl)(c1nnnn1-c1ccccc1)c1nnnn1-c1ccccc1	27	22	0.8	-8	4
Fc1ccccc1-c1nc2ccccc2[nH]1	-1	-3	1.1	17	-6
COc1ccc(-n2cc(C#N)c(=O)n(Cc3ccc(F)cc3)c2=O)cc1	2	-10	1	-4	-4
CC(=O)Nc1nc(-c2ccc(Cl)cc2)nc(C)c1C(C)=O	24	86*	0.9	1	-11
CC(=O)Oc1cc2cccc(OC(C)=O)c(=O)c2c(OC(C)=O)c1OC(C)=O	11	75*	0.8	13	1
CCOC(=O)CSc1nnc(NC(=O)c2cc([N+](=O)[O-])cc([N+](=O)[O-])c2)s1	-3	11	0.8	0	36*
COc1cc(NC(=S)Nc2ncccc2C)cc(OC)c1OC	-1	-3	0.8	-1	-6
COc1ccc(C(CC(=O)N2CCCCC2)c2c(OC)cc(OC)c3c(-c4ccccc4)cc(=O)oc23)cc1 (configuration not stated)	26	21	/	36	-10
Cc1ccccc1NC(=O)c1sc(Cl)nc1-c1ccccc1	2	-4	0.9	6	68*
Cc1nonc1CN(C)C(=O)CC1C(=O)NCCN1Cc1ccc(F)c(F)c1 (configuration not stated)	-2	-6	0.9	18	-18
CSc1cccc(NC(=O)CCC(=O)O)c1	16	-13	0.9	1	71*
COCCn1c(=O)[nH]c(=O)c2c1nc(-c1ccc(-c3ccc(Cl)cc3[N+](=O)[O-])o1)n2Cc1ccccc1	9	-21	0.6	9	-19
COc1ccc(F)cc1C(=O)C1CCCN(Cc2cnc(N3CCCC3)s2)C1 (configuration not stated)	-2	4	0.9	5	4
Cc1cccn2c(/C=N/OCc3cccc(F)c3)c(-c3ccc(Cl)cc3)nc12	-5	-2	1	-2	3
SMILES	eIF4E-4G inh	14-3-3 Bad PPI	Diaph act CS	Hck Nef HTS	NCF1 inh
OC(c1ccc2c(c1)OCO2)c1nccc2ccccc12 (configuration not stated)	-5	9	0.8	1	-4
O=C(C1CC1)N1CCC(c2nc(-c3ccc(S(=O)(=O)N4CCCC4)cc3)no2)CC1	-12	26	1	0	0
O=C(N/N=C/c1ccccc1O)c1cc(=O)[nH]c2ccccc12	40*[fluorescence artefact?]	-30	0.8	-1	0
Cc1ccc(N(C(C)C(=O)Nc2cccc(N(C)S(C)(=O)=O)c2)S(C)(=O)=O)cc1 (configuration not stated)	-2	-9	0.8	4	-1
O=S(=O)(c1ccccc1)N1CCCC1c1cccs1 (configuration not stated)	97*	-5	/	12	-12
CCCCNC(c1ccccc1)c1ccncc1 (configuration not stated)	9	71*	0.8	-1	-6
COc1ccc(OC)c(C2C(C(=O)c3ccccc3)=C(C)Nc3nc4ccccc4n32)c1 (configuration not stated)	3	-13	0.9	-7	-10
Cc1cc(-n2c(=O)c(C#N)cc3c(=O)n4cccc(C)c4nc32)no1	-3	2	0.9	190*	-6
O=C1C2C3C=CC(C2C(=O)N1c1ccccc1O)C1C2C(=O)N(c4ccccc4O)C(=O)C2C31 (configuration not stated)	1	-16	1	24	-4
CCCCCn1c(NC(=O)c2ccco2)c(S(=O)(=O)c2ccc(C)cc2)c2nc3ccccc3nc21	1	11	0.5	56*	-43
Cc1ccnc(NS(=O)(=O)c2ccc(NC(=O)c3ccc([N+](=O)[O-])s3)cc2)n1	-2	0	0.9	26	-45
CC(=O)N(CN1C(=O)CCC1=O)c1ccc(Cl)c(Cl)c1	-3	82*	1.1	-20	-2
COCCn1c(C)cc(C2=NNC(=NC3CC3)SC2)c1C	-1	-9	1	0	-5
CC(C)(C)c1cccc(Oc2nn[nH]n2)c1	6	79*	1	-1	1
Nc1csnc1C(=O)O	10	78*	0.9	1	-8
CCOC(=O)C(=CNc1cc(C)ccc1-n1cccc1)C(=O)OCC	2	5	/	14	1
O=C(OC1CCCCC1)c1ccc2c(c1)C1C=CCC1C(C(=O)O)N2 (configuration not stated)	62*[fluorescence artefact?]	45	0.5	77*	39*
COc1ccc2[nH]c(C(=O)O)c(CCN3C(=O)c4cccc([N+](=O)[O-])c4C3=O)c2c1	3	-8	/	15	-3
Cc1ccc(/C=N/Nc2ccnc3cc(Cl)ccc23)c(C)c1	6	68	1.3	8	47*
O=C(CCN1C(=O)c2cccc3cccc(c23)C1=O)Nc1ccccc1	0	-2	1.1	1	-21
CCOC(=O)CNC(=O)C1CCCc2c1[nH]c1ccc(Cl)cc21 (configuration not stated)	-2	-9	1	16	-1
Cc1ccc(-n2nc(C(=O)O)c(O)cc2=O)cc1	0	-4	0.8	8	-5
CCN1CCN(Cc2ccc(NC(=O)c3cc(NC(=O)c4cncc(-c5ccc(C#N)cc5)c4)cc(OC)c3)cc2C(F)(F)F)CC1	-110	-58	/	-39	69*
COc1cccc(/C(C#N)=C/c2c(-c3ccc(Cl)cc3)nc3c(C)cccn23)c1	8	71*	0.9	-1	-10
COc1cccc(-n2cnc3sc(C)cc3c2=O)c1	3	-6	0.8	19	-2
COc1ccc(CCC(C)Nc2cccc(F)c2)cc1 (configuration not stated)	3	86*	0.9	-1	-12
Cc1nccc(-c2cccc(NC(=O)c3ccccc3Cl)c2)n1	-2	4	/	15	3
